42 compounds from PubChem BioAssay AID652163 (Broad Institute, 2013) can be followed below.

The whole screen tested about 360,000 compounds, of which about 500 (0.14%) were called active.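 The calls were made as follows: active = mean inhibition of at least 70% across replicates, with every replicate also reaching that level; inconclusive = mean inhibition reaches 70% but some replicates fall short; inactive = mean inhibition below 70%.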 Shown is part of a subset that was picked to be rich in actives.

Chain of Protein S100-A4 (Homo sapiens) (P26447 whole entry, looked up): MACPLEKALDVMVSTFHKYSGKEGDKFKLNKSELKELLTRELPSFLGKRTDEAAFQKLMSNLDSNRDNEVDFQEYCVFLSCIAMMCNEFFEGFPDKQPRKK

The experiment concerns the target Protein S100-A4 (Homo sapiens) (UniProt P26447). Briefly: human S100A4 protein-peptide interaction blockers – biochemical, fluorescence polarization, TAMRA-MyoIIA peptide, primary screen (AID 652163). Conditions: at 10.7 µM, stronger effect = higher value. In outline:
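assay system = human S100A4 monomer with TAMRA-labelled myosin IIA peptide | also added = labelled myosin peptide probe, 5 nM | incubation = 5 min between mix addition and reading | control set = DMSO and TFP controls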
Turning to `O=C(C[C@@H]1CC[C@H]2[C@@H](COC[C@H](O)CN2S(=O)(=O)c2ccc(F)cc2)O1)N[C@H]1CCN(Cc2ccccc2)C1`, the inhibition was 2.74% (inactive).
In the case of `Cc1cccc(S(=O)(=O)N2C[C@@H]3[C@H](c4ccccc42)[C@H](CO)N3CC2CCOCC2)c1` it was 86.4% (active); in that of `COc1ccc2c3c([nH]c2c1)[C@H](CO)N(C(=O)Nc1cccc(F)c1)CC31CCN(S(=O)(=O)c2ccccc2)CC1`, -4.14% (inactive); in that of `C[C@@H]1CN([C@@H](C)CO)C(=O)c2cc(C3=CCCC3)cnc2O[C@H]1CN(C)Cc1ccccc1F`, 0.298% (inactive).
Turning to `O=C(Nc1nccs1)[C@@H]1[C@@H](CO)[C@@H]2Cn3c(ccc(-c4cccnc4)c3=O)[C@@H]2N1CC1CC1`, the inhibition was 5.29% (inactive).
For the compound `N[C@@H]1CC[C@H](CCn2cc(C3CC3)nn2)O[C@@H]1CO`, the inhibition was 5.57% (inactive).
As to `O=C(Nc1ccc(F)cc1)N1C[C@H]2[C@@H](c3ccccc31)[C@@H](CO)N2Cc1cocn1`, the inhibition was -2.03% (inactive).
With `C[C@@H]1CCCCO[C@H](CN(C)C(=O)c2ccccc2)[C@H](C)CN([C@@H](C)CO)C(=O)c2cc(NC(=O)Nc3ccc4c(c3)OCO4)ccc2O1`, the inhibition was -5.3% (inactive).
As for `C[C@@H]1CN([C@@H](C)CO)C(=O)c2cc(NC(=O)c3ccncc3)ccc2O[C@H]1CN(C)Cc1ccc(C(=O)O)cc1`, the inhibition is 3.13% (inactive).
Turning to `O=C(C[C@@H]1CC[C@@H](NC(=O)Nc2ccc(F)cc2)[C@@H](CO)O1)NCCN1CCCC1`, the inhibition is -3.14% (inactive).
Regarding `C[C@H]1CN([C@@H](C)CO)C(=O)c2cccc(NC(=O)Nc3ccccc3)c2O[C@H]1CN(C)Cc1ccc(Oc2ccccc2)cc1`, the inhibition is -8.88% (inactive).
In the case of `CCCC(=O)Nc1ccc2c(c1)OC[C@H](C)N(CCC(F)(F)F)C[C@@H](C)[C@H](OC)CN(C)C2=O` it was -10.8% (inactive); in that of `C[C@@H]1CN([C@H](C)CO)C(=O)c2cc(NC(=O)CCCCCC(=O)Nc3ccccc3N)ccc2O[C@H]1CN(C)C(=O)Nc1ccc(C(F)(F)F)cc1`, -13% (inactive); in that of `C[C@@H]1CN([C@@H](C)CO)C(=O)c2c(c3ccccc3n2C)-c2ccccc2CO[C@@H]1CN(C)Cc1ccc2c(c1)OCCN2C`, 1.33% (inactive).
Regarding `CCCNC(=O)N1CC(=O)N2[C@@H](CO)[C@H](c3ccc(-c4ccc(C)cc4)cc3)[C@@H]2C1`, the inhibition is 14% (inactive).
In the case of `COc1ccc(CN(C)C[C@H]2Oc3c(NS(=O)(=O)c4ccc(C)cc4)cccc3C(=O)N([C@@H](C)CO)C[C@@H]2C)cc1` it was -5.34% (inactive); in that of `Cc1noc(C)c1NC(=O)N(C)C[C@@H]1OCCCC[C@H](C)Oc2ccc(NC(=O)CCC(F)(F)F)cc2C(=O)N([C@@H](C)CO)C[C@@H]1C`, 5.68% (inactive); in that of `C[C@@H]1CN([C@H](C)CO)C(=O)c2cccc(NC(=O)c3ccncc3)c2O[C@@H]1CN(C)C`, 111% (active).
`CO[C@H]1CC[C@H]2CCN(C)C(=O)C[C@@H](c3ccccc3)CN(C)C(=O)c3cccc(C#N)c3OC[C@@H]1O2`: the inhibition is 0.912% (inactive).
As to `COc1ccc2c(c1)C=CC1(O2)N(CCO)c2ccccc2C1(C)C` (configuration not stated), the inhibition was 97.1% (active).
In the case of `COc1ccc(CN(C)C[C@H]2Oc3ccc(NC(=O)Cn4cnnn4)cc3CC(=O)N([C@@H](C)CO)C[C@@H]2C)cc1`, the inhibition was 6.98% (inactive).
Turning to `CC(C)CC#Cc1ccc([C@H]2[C@H]3CN(C(=O)c4cnccn4)CC(=O)N3[C@H]2CO)cc1`, the inhibition was 1.39% (inactive).
Take `CO[C@H]1CN(C)C(=O)c2ccc(NC(=O)c3nc4ccccc4s3)cc2OC[C@H](C)N(Cc2cccnc2)C[C@@H]1C`: the inhibition is -1.61% (inactive).
As for `COc1ccc(CN(C)C[C@H]2Oc3c(NC(=O)Nc4ccccc4)cccc3C(=O)N([C@@H](C)CO)C[C@@H]2C)cc1`, the inhibition was 91.2% (active).
For the compound `CC(C)NC(=O)N(C)C[C@@H]1Oc2ccc(NC(=O)C3CCCCC3)cc2CC(=O)N([C@H](C)CO)C[C@@H]1C`, the inhibition was 1.64% (inactive).
The result for `O=C(C[C@@H]1C[C@H]2c3cc(NS(=O)(=O)c4ccc(F)cc4)ccc3O[C@H]2[C@@H](CO)O1)NCc1ccccc1F` reads -3.71% (inactive).
The result for `C/C=C/c1ccc([C@H]2[C@@H](CO)N[C@@H]2CN(CC)C(=O)CN2CCOCC2)cc1` reads -4.11% (inactive); that for `COc1ccccc1NC(=O)N[C@H]1CC[C@H](CCNS(=O)(=O)c2ccc(Cl)cc2)O[C@H]1CO`, 107% (active); that for `CCCNC(=O)Nc1ccc2c(c1)OC[C@H](C)N(C(=O)C1CCC1)C[C@H](C)[C@@H](OC)CN(C)C2=O`, -7.21% (inactive).
`CO[C@H]1CN(C)C(=O)c2cc(NS(=O)(=O)c3ccc(C)cc3)ccc2OC[C@H](C)NC[C@H]1C`: the inhibition was 7.5% (inactive).
For `CN1CCN(C(=O)C[C@@H]2C=C[C@@H](NS(=O)(=O)c3cccc(F)c3)[C@@H](CO)O2)CC1`, the inhibition was 103% (active).
Regarding `O=C(C[C@H]1C[C@H]2c3cc(NC(=O)Nc4ccccc4)ccc3O[C@H]2[C@H](CO)O1)NC1CCCC1`, the inhibition is -3.39% (inactive).
As for `C[C@@H]1CN([C@H](C)CO)C(=O)c2cc(-c3ccncc3)cnc2O[C@@H]1CN(C)C(=O)Cc1cccnc1`, the inhibition is 11.8% (inactive).
On to `Cc1ccc(S(=O)(=O)N(C)C[C@H]2Oc3ccc(NC(=O)Cc4cn(C)c5ccccc45)cc3CC(=O)N([C@@H](C)CO)C[C@H]2C)cc1`, for which the inhibition is 12.9% (inactive).
On to `CC(C)C#Cc1ccc2c(c1)O[C@@H](CN(C)C(=O)Nc1ccccc1)[C@H](C)CN([C@H](C)CO)S2(=O)=O`, for which the inhibition was 15.5% (inactive).
Regarding `CN1C(=O)c2cc(NC(=O)C3CCOCC3)ccc2OC[C@@H]2O[C@H](CC(=O)NCc3ccccc3F)CC[C@H]21`, the inhibition is 4.38% (inactive).
`CCCC(=O)N1CC2(C1)CN(C(=O)Nc1cccc(F)c1)[C@@H](CO)c1c2c2ccc(OC)cc2n1C`: the inhibition is 14.3% (inactive).
In the case of `O=C(C[C@H]1C=C[C@H](NC(=O)NC2CCCCC2)[C@H](CO)O1)NCc1ccccc1` it was 11.3% (inactive); in that of `CO[C@H]1CN(C)C(=O)c2ccc(NC(=O)Nc3ccc4c(c3)OCO4)cc2OC[C@H](C)NC[C@H]1C`, 6.05% (inactive).
Take `C[C@@H]1CN([C@@H](C)CO)C(=O)Cc2cc(NC(=O)Nc3cccc4ccccc34)ccc2O[C@H]1CN(C)CC1CCCCC1`: the inhibition is 8.63% (inactive).
As to `CS(=O)(=O)Nc1ccc2c(c1)[C@H]1C[C@H](CC(=O)NC3CCCC3)O[C@@H](CO)[C@H]1O2`, the inhibition is 5.62% (inactive).
As for `Cn1cnc(S(=O)(=O)N2C[C@H](O)COC[C@@H]3O[C@H](CC(=O)NC4CCCC4)CC[C@H]32)c1`, the inhibition was 126% (active).

One may read the inhibition as the relative decrease from the control value, in per cent.
